# Results taken from ChEMBL document CHEMBL1275434, “In vitro evaluation of CBR-2092, a novel rifamycin-quinolone hybrid antibiotic: studies of the mode of action in Staphylococcus aureus” (Antimicrob Agents Chemother, 2008).
# Activity calls are given as the source filed them. The rule behind the calls is not given here.
# Legend:
# Staphylococcus aureus [1] = test: Antimicrobial activity against Staphylococcus aureus CB1952 harboring rpoB S486L, gyrA […], gyrA E88Q, gyrA G532S, parC S80F, parC E84L mutant genes selected after CBR-2092 exposure for 21 days; format: functional; details: CB1952, 504 h
# Staphylococcus aureus [2] = test: Activity at Staphylococcus aureus wild-type GyrA
# How it was run: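 Recombinant S. aureus gyrase (wild-type GyrA with His-tagged GyrB; 250 U per μg). SDS/proteinase K stop. Gel quantitation of linear cleavage product gave CC50, the mean of two or more assays.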
# Staphylococcus aureus [3] = test: Antimicrobial activity against rifampin-sensitive Staphylococcus aureus CB190 harboring rpoB H472 mutant gene by broth microdilution method; format: functional
# How it was run: (§1)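 CLSI broth microdilution MIC in cation-adjusted Mueller-Hinton (MHII) broth supplemented with 0.002% (vol/vol) polysorbate 80, included to limit compound loss to plastic surfaces.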
# Staphylococcus aureus [4] = test: Antimicrobial activity against Staphylococcus aureus CB812 harboring rpo B H481Y and gyrA S84L mutant genes by broth microdilution method; format: functional; how it was run: as §1
# Staphylococcus aureus [5] = test: Inhibition of DNA synthesis in Staphylococcus aureus CB190 assessed as decrease in [methyl-3H]thymidine incorporation at 2 ug/ml; format: functional, organism-based
# Staphylococcus aureus [6] = test: Antimicrobial activity against rifampin-sensitive Staphylococcus aureus CB190 harboring rpo BH481D mutant gene by broth microdilution method; format: functional; how it was run: as §1
# Staphylococcus aureus [7] = test: Antimicrobial activity against Staphylococcus aureus CB809 harboring rpoB H481Y and parC S80F mutant genes by broth microdilution method
# Staphylococcus aureus [8] = test: Antimicrobial activity against rifampin-sensitive Staphylococcus aureus CB190 harboring rpoB A477V mutant gene by broth microdilution method; format: functional; how it was run: as §1
# Staphylococcus aureus [9] = test: Antimicrobial activity against rifampin-sensitive Staphylococcus aureus CB190 harboring rpoB E473 mutant gene by broth microdilution method; format: functional; how it was run: as §1
# Staphylococcus aureus [10] = test: Activity at Staphylococcus aureus wild-type DNA topoisomerase 4 subunit ParC
# How it was run: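 Recombinant S. aureus topoisomerase IV (wild-type ParC with ParE; specific activity 25 to 30 U per μg). Stopped with SDS/proteinase K. Linear DNA quantified on gel; CC50 is the mean of two or more assays.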
# Staphylococcus aureus [11] = test: Antimicrobial activity against rifampin-sensitive Staphylococcus aureus CB190 harboring rpoB D471G mutant gene by broth microdilution method; format: functional; how it was run: as §1
# Staphylococcus aureus [12] = test: Antimicrobial activity against rifampin-sensitive Staphylococcus aureus CB190 harboring rpoB N474K mutant gene by broth microdilution method; format: functional; how it was run: as §1
# Staphylococcus aureus [13] = test: Antimicrobial activity against Staphylococcus aureus CB370 harboring rpoB H481Y mutant gene; format: functional
# Staphylococcus aureus [14] = test: Antimicrobial activity against Staphylococcus aureus CB1953 harboring rpoB H481Y, gyrA S84L, gyrA V598I, parC S80F, parC R570H mutant genes selected after CBR-2092 exposure for 7 days; format: functional; details: CB1953, 168 h
# Staphylococcus aureus [15] = test: Antimicrobial activity against rifampin-sensitive Staphylococcus aureus CB190 harboring rpoB D471Y mutant gene by broth microdilution method; format: functional; how it was run: as §1
# Staphylococcus aureus [16] = test: Inhibition of cell wall synthesis in quinolone-resistant Staphylococcus aureus CB814 harboring gyrA S84L and parC S80F mutant genes assessed as [2,3-3H]D-alanine incorporation at 2 ug/ml; format: functional, organism-based
# How it was run: (§2)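 Macromolecular synthesis time course in S. aureus, measuring incorporation of [methyl-3H]thymidine (DNA), [5,6-3H]uridine (RNA) or [2,3-3H]D-alanine (cell wall). At each time point, incorporation is expressed as percent of the DMSO-treated control culture. Incorporation at time zero is set to 100%.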
# Staphylococcus aureus [17] = test: Inhibition of DNA synthesis in quinolone-resistant Staphylococcus aureus CB814 harboring gyrA S84L and parC S80F mutant genes assessed as [methyl-3H]thymidine incorporation at 2 ug/ml; format: functional, organism-based; how it was run: as §2
# Staphylococcus aureus [18] = test: Antimicrobial activity against rifampin-sensitive Staphylococcus aureus CB190 harboring rpoB H481N mutant gene by broth microdilution method; format: functional; how it was run: as §1
# Staphylococcus aureus [19] = test: Antimicrobial activity against Staphylococcus aureus CB1947 harboring rpoB H481Y, gyrA S84L, E697 deficient gyrA, parC G167V mutant genes selected after CBR-2092 exposure for 20 days; details: CB1947, 480 h
# Staphylococcus aureus [20] = test: Activity at Staphylococcus aureus DNA topoisomerase 4 subunit ParC S80F mutant
# Staphylococcus aureus [21] = test: Antimicrobial activity against Staphylococcus aureus CB811 harboring quinolone-resistant gyrA S84L mutant gene by broth microdilution method; format: functional; how it was run: as §1
# Staphylococcus aureus [22] = test: Antimicrobial activity against Staphylococcus aureus CB1884; format: functional
# Staphylococcus aureus [23] = test: Inhibition of RNA synthesis in quinolone-resistant Staphylococcus aureus CB814 harboring gyrA S84L and parC S80F mutant genes assessed as [5,6-3H]uridine incorporation at 2 ug/ml; format: functional, organism-based; how it was run: as §2
# Staphylococcus aureus [24] = test: Antimicrobial activity against rifampin-sensitive Staphylococcus aureus CB190 by broth microdilution method; format: functional; how it was run: as §1
# Staphylococcus aureus [25] = test: Antimicrobial activity against Staphylococcus aureus CB1954 harboring rpoB H481Y, gyrA S84L, K809 deficient gyrA, parC S80F, parC A523D mutant genes selected after CBR-2092 exposure for 7 days; format: functional; details: CB1954, 168 h; how it was run: as §1
# Staphylococcus aureus [26] = test: Inhibition of cell wall synthesis in Staphylococcus aureus CB190 assessed as decrease in [2,3-3H]D-alanine incorporation at 2 ug/ml; format: functional, organism-based
# Staphylococcus aureus [27] = test: Antimicrobial activity against Staphylococcus aureus CB1887 harboring rpoB R484H, L520 deficient gyrA, […], R236 duplicated parC and parC H103Y mutant genes selected after ABT-719 exposure for 20 days; format: functional; details: CB1887, 480 h
# Staphylococcus aureus [28] = test: Antimicrobial activity against Staphylococcus aureus CB370 harboring rifampin-resistant rpoB H481Y mutant gene by broth microdilution method; format: functional; how it was run: as §1
# Staphylococcus aureus [29] = test: Antimicrobial activity against Staphylococcus aureus CB808 harboring quinolone-resistant parC S80F mutant gene by broth microdilution method; format: functional; how it was run: as §1
# Staphylococcus aureus [30] = test: Antimicrobial activity against rifampin-sensitive Staphylococcus aureus CB190 harboring rpoB Q468L mutant gene by broth microdilution method; format: functional; how it was run: as §1
# Staphylococcus aureus [31] = test: Inhibition of RNA synthesis in Staphylococcus aureus CB190 assessed as decrease in [5,6-3H]uridine incorporation at 2 ug/ml; format: functional, organism-based
# Staphylococcus aureus [32] = test: Antimicrobial activity against rifampin-sensitive Staphylococcus aureus CB190 harboring rpoB H481Y mutant gene by broth microdilution method; format: functional; how it was run: as §1
# Staphylococcus aureus [33] = test: Antimicrobial activity against rifampin-sensitive Staphylococcus aureus CB190 harboring rpoB Q468K mutant gene by broth microdilution method; format: functional; how it was run: as §1
# Staphylococcus aureus [34] = test: Inhibition of protein synthesis in Staphylococcus aureus CB190 assessed as decrease in L-[3,4,5-3H]leucine incorporation at 2 ug/ml; format: functional, organism-based
# [35] = system: DNA gyrase subunit A (Staphylococcus aureus), P20831 [S84L]; test: Activity at Staphylococcus aureus wild-type GyrA S84L mutant
# Staphylococcus aureus [36] = test: Inhibition of protein synthesis in quinolone-resistant Staphylococcus aureus CB814 harboring gyrA S84L and parC S80F mutant genes assessed as L-[3,4,5-3H]leucine incorporation at 2 ug/ml; format: functional, organism-based
# How it was run: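 Time-course radiolabel incorporation in S. aureus cultures with test agent. Precursors: [methyl-3H]thymidine (DNA), [5,6-3H]uridine (RNA), L-[3,4,5-3H]leucine (protein), [2,3-3H]D-alanine (cell wall). At each time point, incorporation with agent is expressed relative to the DMSO-treated control culture as percent incorporation. Time-zero incorporation is set to 100%.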
# Staphylococcus aureus [37] = test: Antimicrobial activity against Staphylococcus aureus CB190 by broth microdilution method; format: functional
# Staphylococcus aureus [38] = test: Inhibition of DNA synthesis in rifamycin-resistant Staphylococcus aureus CB370 harboring rpoB H481Y mutant gene assessed as decrease in [methyl-3H]thymidine incorporation at 2 ug/ml; format: functional, organism-based; how it was run: as §2
# Staphylococcus aureus [39] = test: Antimicrobial activity against Staphylococcus aureus CB815 harboring rpoB H481Y, gyrA […] and parC S80F mutant genes; format: functional
# Staphylococcus aureus [40] = test: Antimicrobial activity against Staphylococcus aureus CB814 harboring […] and parC S80F mutant genes; format: functional
smiles,measurement,setting,value
O=C(O)c1cn(C2CC2)c2cc(N3CCNCC3)c(F)cc2c1=O [CIPROFLOXACIN],MIC,Staphylococcus aureus [1],64 µg/mL
same,CC50,Staphylococcus aureus [2],4.6 µM
same,MIC,Staphylococcus aureus [3],0.25 µg/mL
same,MIC,Staphylococcus aureus [4],0.25 µg/mL
same,Activity,Staphylococcus aureus [5],Active
same,MIC,Staphylococcus aureus [6],0.25 µg/mL
same,MIC,Staphylococcus aureus [7],2 µg/mL
same,MIC,Staphylococcus aureus [8],0.25 µg/mL
same,MIC,Staphylococcus aureus [9],0.25 µg/mL
same,CC50,Staphylococcus aureus [10],0.4 µM
same,MIC,Staphylococcus aureus [11],0.25 µg/mL
same,MIC,Staphylococcus aureus [12],0.25 µg/mL
same,MIC,Staphylococcus aureus [13],0.25 µg/mL
same,MIC,Staphylococcus aureus [14],64 µg/mL
same,MIC,Staphylococcus aureus [15],0.5 µg/mL
same,Activity,Staphylococcus aureus [16],inactive
same,Activity,Staphylococcus aureus [17],inactive
same,MIC,Staphylococcus aureus [18],0.25 µg/mL
same,MIC,Staphylococcus aureus [19],2 µg/mL
same,CC50,Staphylococcus aureus [20],31 µM
same,MIC,Staphylococcus aureus [21],0.25 µg/mL
same,MIC,Staphylococcus aureus [22],8 µg/mL
same,Activity,Staphylococcus aureus [23],inactive
same,MIC,Staphylococcus aureus [24],0.25 µg/mL
same,MIC,Staphylococcus aureus [25],64 µg/mL
same,Activity,Staphylococcus aureus [26],Active
same,MIC,Staphylococcus aureus [27],64 µg/mL
same,MIC,Staphylococcus aureus [28],0.25 µg/mL
same,MIC,Staphylococcus aureus [29],2 µg/mL
same,MIC,Staphylococcus aureus [30],0.25 µg/mL
same,Activity,Staphylococcus aureus [31],Active
same,MIC,Staphylococcus aureus [32],0.25 µg/mL
same,MIC,Staphylococcus aureus [33],0.25 µg/mL
same,Activity,Staphylococcus aureus [34],Active
same,CC50,[35],> 150 µM
same,Activity,Staphylococcus aureus [36],inactive
same,MIC,Staphylococcus aureus [37],0.25 µg/mL
same,Activity,Staphylococcus aureus [38],Active
CCBr [BROMOETHANE],MIC,Staphylococcus aureus [1],4 µg/mL
same,MIC,Staphylococcus aureus [13],4 µg/mL
same,MIC,Staphylococcus aureus [14],4 µg/mL
same,MIC,Staphylococcus aureus [19],4 µg/mL
same,MIC,Staphylococcus aureus [22],2 µg/mL
same,MIC,Staphylococcus aureus [25],4 µg/mL
same,MIC,Staphylococcus aureus [39],4 µg/mL
same,MIC,Staphylococcus aureus [40],4 µg/mL
